Reference: the RNAGym collection of RNA variant scans (doi:10.1126/science.aae0568)
Variants at the floor of the assay were thinned out.

B1: tRNA (parent)
chain: GUUCCGUUGGCGUAAUGGUAACGCGUCUCCCUCCUAAGGAGAAGACUGCGGGUUCGAGUCCCGUACGGAACG

Variants of: B1
Assay: yeast fitness relative to wild type (ratio to wild type); higher = fitter; tRNA-Arg(CCU), competitive growth, 37 C, YPD
How it was run: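 Variants of the tRNA-Arg(CCU) gene, chemically synthesised with a 3% per-site mutation rate at 69 sites, were placed at the native genomic locus in Saccharomyces cerevisiae. The pooled strains were competed in YPD at 37°C for 24 hours in six parallel replicates. Gene amplicons from the start population and from each end population were read by 100-nucleotide paired-end sequencing. Darwinian fitness relative to wild type came from changes in genotype frequencies; genotypes needed ≥ 100 starting reads, and estimates < 0.5 were set to 0.5.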

Row | Variant | yeast fitness
1 | A20C A37U | 0.817
2 | U2C U16A | 0.971
3 | G18C A36G A37C | ≤ 0.5
4 | U32A C33G C46U | ≤ 0.5
5 | A21G G68A | 1.01
6 | U19C C22G A70U | 0.743
7 | A20C C31A A70U | ≤ 0.5
8 | C11G A69C A70U | 0.684
9 | C4G C5U U13A A42U C61U | ≤ 0.5
10 | G18A U26G G48C A65G | ≤ 0.5
11 | A15G A65G | 0.962
12 | U28C U47C G58A | 1.07
13 | U7A A70U | 0.689
14 | C30G G48C G52A G67U | ≤ 0.5
15 | G23A C29A G68A | ≤ 0.5
16 | U19G U35C A43U A65G G68A | ≤ 0.5
17 | U13C C22A C24A | ≤ 0.5
18 | C33G A36U G39A A57U | ≤ 0.5
19 | C4G C11G A36G C55U C61A | 0.52
20 | A14G C27G C61U | ≤ 0.5
21 | A14U A36U G38A U54A | 0.536
22 | U26A C34G A45G | 0.517
23 | G18C A40G A42G G58C | ≤ 0.5
24 | C11G A70G | 0.581

Row | Variant | yeast fitness
25 | G10A C31U A37G | 0.796
26 | A14G A21G C22U C27U A45C G48C C61G | ≤ 0.5
27 | C4G G39A A65C | ≤ 0.5
28 | U19C C24U C66U | 0.712
29 | G6A U59A | 0.715
30 | C5A G41A A57U | ≤ 0.5
31 | C4U A37G A45U | 0.707
32 | C5A C22U C31G C60A | ≤ 0.5
33 | U8G C61A | 0.562
34 | C5U A21C G23A C49A G52A G56C A57C | 0.508
35 | A36G A65C G68C | ≤ 0.5
36 | A14G A40U G58C | 0.706
37 | A15U U28C C55G | 0.589
38 | G12C U47G | 0.602
39 | C22A G23C U32G C66G | ≤ 0.5
40 | A14C C24A A40G C49A C61G | ≤ 0.5
41 | C4G A45U C49U | 0.502
42 | G58A U64G | 1.01
43 | C11U C22G A42G U59C | ≤ 0.5
44 | U7C C27A G51C C60U A69C | ≤ 0.5
45 | G38C C60U G68C | ≤ 0.5
46 | C30U A36C G52A C55G | ≤ 0.5
47 | C22A A37C G56C | ≤ 0.5
48 | U7A G23A A43U | ≤ 0.5

Row | Variant | yeast fitness
49 | G39C G51C A65G | ≤ 0.5
50 | A15C G25C G52A A57C C60G | ≤ 0.5
51 | U28C A42G A65G | 0.598
52 | U2C C34U A65U | 0.6
53 | C5A C22A A40G | ≤ 0.5
54 | U26C C29A C34A | ≤ 0.5
55 | U2G C33A G39C A69U | ≤ 0.5
56 | G10C C22A C33A | 0.538
57 | G6A C22G U47A A65G | ≤ 0.5
58 | C46U C61G | 0.593
59 | G10C C60U | ≤ 0.5
60 | U7C G18C C55G | ≤ 0.5
61 | C5U C24U A42C A57U C62A | ≤ 0.5
62 | C11G G12C C33U C60U | ≤ 0.5
63 | U3C A65C | 1
64 | C4A G6C U8A A20C A21U C31A C33U C46U A57G | ≤ 0.5
65 | A43C C66G | 0.603
66 | C4A C31A U32A | ≤ 0.5
67 | C11U A15U C27U C60G | 0.563
68 | C5U U7G C62A | ≤ 0.5
69 | G6C U19A | 0.78
70 | C27U C46U | 0.978
71 | C11A C22U C24G C30G | ≤ 0.5
72 | U7G U26C A43G C49U | ≤ 0.5

Row | Variant | yeast fitness
73 | U3C U26A C33U C49U | ≤ 0.5
74 | G10C C22A C24G A65U | ≤ 0.5
75 | C27G C31G U59C | 0.604
76 | C4U G9C A45G C61A | ≤ 0.5
77 | C5U G9A C62U | 0.995
78 | C22G G44C U53A | ≤ 0.5
79 | U8A C34U A65U | ≤ 0.5
80 | C5G A37U | 0.726
81 | C5U C49U G67C | 0.608
82 | U2G G10C A65C | ≤ 0.5
83 | G6C C11U C34G U47G | ≤ 0.5
84 | G17A C24G C27G U59C A69U | ≤ 0.5
85 | U59G A69C | 0.653
86 | G56C G68C | 0.716
87 | A15G A20U G48A | 0.66
88 | C49U G56U | 0.677
89 | C33A G39C C49U U54A G63C G67A | ≤ 0.5
90 | C4A U13C C30U A40G C55A G63C A65C | ≤ 0.5
91 | C11A A43G G50C | ≤ 0.5
92 | C4A C5G U54A C62U | 0.536
93 | C24A C33A C66A | 0.533
94 | C34U A37G C62A | ≤ 0.5
95 | G25A C61U A69C | 0.637
96 | G10A C31U C34A A40G A65U | ≤ 0.5

Row | Variant | yeast fitness
97 | G18A C30U | 0.709
98 | C5G G48C G67C | 0.573
99 | C11A G25A G58C A65G | 0.568
100 | U3G C11U C55G | ≤ 0.5
101 | C5U A15C G58A | 0.569
102 | U8A U35G | ≤ 0.5
103 | U3A U13G C22U A40U C66G | 0.627
104 | A14C U16A | 0.597
105 | U3C G23C C62G | 0.535
106 | G9A G44A | 0.983
107 | A45C C61G | 0.591
108 | G50C G58C | 0.722
109 | G10A C29A A57C U59A | ≤ 0.5
110 | G23C A42U C49G A65U | ≤ 0.5
111 | A15C C29G A40U G52A | ≤ 0.5
112 | C5G U32C | 0.946
113 | G9C U28A C46U A70U | 0.615
114 | G23A C33U | 0.547
115 | U7G A36U G63A | 0.532
116 | U2C C5U A15U | 0.568
117 | G10C C11G C24G G48C | ≤ 0.5
118 | C30U C62U | 0.868
119 | U8C C29U U35G | ≤ 0.5
120 | C5A G9C | 0.627

Row | Variant | yeast fitness
121 | C31G A40G C46A C55G | 0.578
122 | U47C C55A | 0.699
123 | U7A G18A U19G C62A | 0.633
124 | A21C A36C | 0.697
125 | A43U A45C | 0.837
126 | C4U A21G U32A A40C C46A C62U G67A | ≤ 0.5
127 | C22U C24G A69C | 0.539
128 | C24U U64G | 0.691
129 | A14G A20U | 0.942
130 | G10A U13G A36G | 0.52
131 | C11U A14C U16G C29A G68C | 0.585
132 | A20U G25A G63A | 0.716
133 | G10C A15C A21C | ≤ 0.5
134 | U8G A45C C49U | ≤ 0.5
135 | C49A A57C | 0.573
136 | G25A G58A | 0.872
137 | U28C C46U | 0.911
138 | C5G G48C C49U U54G C66A | 0.682
139 | U3C A20U C30A | 0.568
140 | C22G U35A G58A G67U | ≤ 0.5
141 | U26A U53G | 0.704
142 | U19C C24A G58A C66U | ≤ 0.5
143 | U19A C27U U59A A65C G67U | 0.575
144 | A20U A45C C55U A57U | ≤ 0.5

Row | Variant | yeast fitness
145 | U32G G39C G52C | 0.531
146 | U2C U26G G38C | ≤ 0.5
147 | A20C C62U A70G | 0.733
148 | C49U A65U A70U | 0.657
149 | A20U U28A A69U | 0.585
150 | U2C U19G C60A | 0.528
151 | C31A A37G C49U C55U A57G | ≤ 0.5
152 | U19A U64G | 0.687
153 | C5A G17A C49G | 0.532
154 | A36C A45U U47C G52C A65U G67C | ≤ 0.5
155 | C34U C61G A70C | 0.528
156 | G6C G17A A36C C62G | 0.536
157 | U19A G48C G67C | ≤ 0.5
158 | C27A C33G | 0.711
159 | U19C C31A A36C G44A A57U | ≤ 0.5
160 | G58U A65U | 0.979
161 | C11G A15C C29U G41C G52A | ≤ 0.5
162 | U2C A20G C30U | 0.576
163 | U2A U7C G25A A36U C62U G67A | ≤ 0.5
164 | C24G C27U A43U G52C | ≤ 0.5
165 | A45C C46A C49G | 0.722
166 | A40U A45U A57U | 0.611
167 | G6A A20C A45U C46U A57C | 0.501
